According to PMC3951244 (Bioorganic & medicinal chemistry letters, 2014):
pIC50: −log10 of the molar value.

How the values were obtained:
[1] = system: CYP; assay: CYP inhibition profile; assay type: in vitro ADME
[2] = biological target: T1, GlyT1 (Homo sapiens, UniProt P48067); assay: Enzyme kinetics of [14C]-glycine transport; assay type: biochemical; settings: [14C]-glycine transport kinetics; 120 nM 12b in Fig. 3
T1 sequence (P48067 1-706): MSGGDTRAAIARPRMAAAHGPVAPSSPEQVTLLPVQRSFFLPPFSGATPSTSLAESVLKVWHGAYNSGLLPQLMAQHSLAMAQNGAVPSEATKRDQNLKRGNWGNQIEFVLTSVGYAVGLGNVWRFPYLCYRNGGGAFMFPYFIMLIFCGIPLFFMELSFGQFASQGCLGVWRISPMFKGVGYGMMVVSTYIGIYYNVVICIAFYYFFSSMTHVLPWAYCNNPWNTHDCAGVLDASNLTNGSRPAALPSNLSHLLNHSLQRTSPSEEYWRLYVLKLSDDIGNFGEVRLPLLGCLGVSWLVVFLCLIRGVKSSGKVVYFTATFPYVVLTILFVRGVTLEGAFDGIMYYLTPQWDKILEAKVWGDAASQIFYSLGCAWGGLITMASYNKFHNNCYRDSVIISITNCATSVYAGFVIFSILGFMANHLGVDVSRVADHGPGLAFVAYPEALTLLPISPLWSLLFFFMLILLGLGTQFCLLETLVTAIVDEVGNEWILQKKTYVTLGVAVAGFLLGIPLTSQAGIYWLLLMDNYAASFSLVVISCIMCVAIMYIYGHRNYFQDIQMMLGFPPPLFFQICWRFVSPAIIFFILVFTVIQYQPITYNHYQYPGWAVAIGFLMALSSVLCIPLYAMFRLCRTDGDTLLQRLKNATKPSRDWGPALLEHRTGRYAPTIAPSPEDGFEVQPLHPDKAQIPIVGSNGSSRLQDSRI
How it was run: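 Saturation curves of [14C]-glycine transport were run with either vehicle or 120 nM test compound. Inhibition mode relative to glycine was assessed from an Eadie-Hoffstee plot of the transport data.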

SMILES | pIC50 [1] | Mechanism of GlyT1 inhibition with respect to glycine [2]
Cn1cnc(S(=O)(=O)N2CC3CCC(NC(=O)c4ccc(Cl)cc4Cl)C3C2)c1 (stereo not drawn) [Compound 12a] | < 5.00 | –
Cn1cnc(S(=O)(=O)N2CC3CCC(NC(=O)c4ccccc4C(F)(F)F)C3C2)c1 (stereo not drawn) [Compound 12b] | – | competitively inhibits
Cn1cnc(S(=O)(=O)N2CC(C(NC(=O)c3ccc(Cl)cc3Cl)c3ccccn3)C2)c1 (stereo not drawn) [Compound 27c] | < 5.00 | –
